{
  "source": "ChEMBL document CHEMBL2150917",
  "about": "“Lignopurines: a new family of hybrids between cyclolignans and purines. Synthesis and biological evaluation” (2012)",
  "key": {"A549": {"test_system": "A549", "assay": "Growth inhibition of human A549 cells after 72 hrs by SRB assay", "format": "functional", "conditions": "A549, 72 h", "summary_of_the_method": "(§1)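 Cells seeded at 5×10^3/well in RPMI and attached for 18 h drug-free. Samples added in DMSO/H2O 3:7 for 72 h exposure. Cells then fixed with cold TCA for 60 min at 4 °C, stained with 0.4% SRB in 1% acetic acid for 10 min, stain solubilized in Tris and read at 490 nm. GI50 from 100×[(T−T0)/(C−T0)]=50; mean of triplicates.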"}, "MDA-MB-231": {"test_system": "MDA-MB-231", "assay": "Growth inhibition of human MDA-MB-231 cells after 72 hrs by SRB assay", "format": "functional", "conditions": "MDA-MB-231, 72 h", "summary_of_the_method": "as §1"}, "HT-29": {"test_system": "HT-29", "assay": "Growth inhibition of human HT-29 cells after 72 hrs by SRB assay", "format": "functional", "conditions": "HT-29, 72 h", "summary_of_the_method": "as §1"}, "HeLa [1]": {"test_system": "HeLa", "assay": "Disruption of microtubule network in human HeLa cells at 1 uM after 24 hrs by DAPI staining-based confocal laser scanning microscopy relative to control", "format": "cell-based", "summary_of_the_method": "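HeLa cells in DMEM with 10% heat-inactivated FCS, 2 mM L-glutamine, penicillin/streptomycin, 37 °C, 5% CO2, grown on poly-L-lysine coverslips; 1 µM, 24 h. Fixed in 4% paraformaldehyde in HPEM (pH 6.6), 0.5% Triton X-100 permeabilized, anti-alpha-tubulin mouse mAb (1:150), Cy2 anti-mouse IgG, DAPI nuclei; confocal imaging versus untreated cells; at least three experiments.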"}, "HeLa [2]": {"test_system": "HeLa", "assay": "Induction of cell cycle arrest in human HeLa cells assessed as accumulation at G2/M phase at 1 uM after 24 hrs by propidium iodide staining-based FACS flow cytometry", "format": "functional", "summary_of_the_method": "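Mycoplasma-negative HeLa cells in DMEM with 10% heat-inactivated FCS, 2 mM L-glutamine, penicillin/streptomycin, 37 °C, 5% CO2; exposed to 1 µM for 24 h alongside untreated controls. 3–5×10^5 cells fixed overnight in 70% ethanol at 4 °C, PBS-washed, 1 h with 1 mg/mL RNase A plus 20 µg/mL propidium iodide at room temperature; flow cytometry for % G2/M; three independent experiments.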"}},
  "note": "Activity calls are given as the source filed them. No cut-off for these calls is given here.",
  "data": [
    {"smiles": "COc1cc([C@@H]2c3cc4c(cc3C=C(C=O)[C@H]2C(=O)OCCCBr)OCO4)cc(OC)c1OC", "values": [
      {"measurement": "GI50", "setting": "A549", "value": 190, "unit": "nM"},
      {"measurement": "GI50", "setting": "MDA-MB-231", "value": 130, "unit": "nM"},
      {"measurement": "GI50", "setting": "HT-29", "value": 140, "unit": "nM"}
    ]},
    {"smiles": "CCCNCC1=Cc2cc3c(cc2[C@@H](c2cc(OC)c(OC)c(OC)c2)[C@@H]1C(=O)OCCCCCCn1cnc2c(Cl)ncnc21)OCO3", "values": [
      {"measurement": "GI50", "setting": "A549", "value": 2300, "unit": "nM"},
      {"measurement": "GI50", "setting": "MDA-MB-231", "value": 3500, "unit": "nM"},
      {"measurement": "GI50", "setting": "HT-29", "value": 2200, "unit": "nM"}
    ]},
    {"smiles": "COc1cc([C@@H]2c3cc4c(cc3[C@H](O)[C@@H](CO)[C@H]2C(=O)OCCCBr)OCO4)cc(OC)c1OC", "values": [
      {"measurement": "GI50", "setting": "A549", "value": 140, "unit": "nM"},
      {"measurement": "GI50", "setting": "MDA-MB-231", "value": 160, "unit": "nM"},
      {"measurement": "GI50", "setting": "HT-29", "value": 140, "unit": "nM"}
    ]},
    {"smiles": "CCCNc1ncnc2c1ncn2CCCCCCOC(=O)[C@@H]1C(C=O)=Cc2cc3c(cc2[C@H]1c1cc(OC)c(OC)c(OC)c1)OCO3", "values": [
      {"measurement": "GI50", "setting": "A549", "value": 1200, "unit": "nM"},
      {"measurement": "Activity", "setting": "HeLa [1]", "value": "Active"},
      {"measurement": "GI50", "setting": "MDA-MB-231", "value": 5100, "unit": "nM"},
      {"measurement": "GI50", "setting": "HT-29", "value": 1200, "unit": "nM"},
      {"measurement": "Activity", "setting": "HeLa [2]", "value": "Active"}
    ]},
    {"smiles": "COc1cc([C@@H]2c3cc4c(cc3C=C(C=O)[C@H]2C(=O)OCCCCCCn2cnc3cncnc32)OCO4)cc(OC)c1OC", "values": [
      {"measurement": "GI50", "setting": "A549", "value": 310, "unit": "nM"},
      {"measurement": "Activity", "setting": "HeLa [1]", "value": "Active"},
      {"measurement": "GI50", "setting": "MDA-MB-231", "value": 2400, "unit": "nM"},
      {"measurement": "GI50", "setting": "HT-29", "value": 530, "unit": "nM"},
      {"measurement": "Activity", "setting": "HeLa [2]", "value": "Active"}
    ]},
    {"smiles": "COc1cc([C@@H]2c3cc4c(cc3C=C(C=O)[C@H]2C(=O)OCCCCCCn2cnc3c(Cl)ncnc32)OCO4)cc(OC)c1OC", "values": [
      {"measurement": "GI50", "setting": "A549", "value": 400, "unit": "nM"},
      {"measurement": "Activity", "setting": "HeLa [1]", "value": "Active"},
      {"measurement": "GI50", "setting": "MDA-MB-231", "value": 3100, "unit": "nM"},
      {"measurement": "GI50", "setting": "HT-29", "value": 770, "unit": "nM"},
      {"measurement": "Activity", "setting": "HeLa [2]", "value": "Active"}
    ]},
    {"smiles": "COc1cc([C@@H]2c3cc4c(cc3[C@H](O)[C@@H](CO)[C@H]2C(=O)OCCCCCCBr)OCO4)cc(OC)c1OC", "values": [
      {"measurement": "GI50", "setting": "A549", "value": 250, "unit": "nM"},
      {"measurement": "GI50", "setting": "MDA-MB-231", "value": 350, "unit": "nM"},
      {"measurement": "GI50", "setting": "HT-29", "value": 160, "unit": "nM"}
    ]},
    {"smiles": "COc1cc([C@@H]2c3cc4c(cc3[C@@H](O[C@@H]3O[C@@H]5CO[C@@H](C)O[C@H]5[C@H](O)[C@H]3O)[C@H]3COC(=O)[C@H]23)OCO4)cc(OC)c1O", "note": "[ETOPOSIDE]", "values": [
      {"measurement": "GI50", "setting": "A549", "value": 2200, "unit": "nM"},
      {"measurement": "GI50", "setting": "MDA-MB-231", "value": 7200, "unit": "nM"},
      {"measurement": "GI50", "setting": "HT-29", "value": 9400, "unit": "nM"}
    ]},
    {"smiles": "CCCNCC1=Cc2cc3c(cc2[C@@H](c2cc(OC)c(OC)c(OC)c2)[C@@H]1C(=O)OCc1ccc(Cn2cnc4c(Cl)ncnc42)cc1)OCO3", "values": [
      {"measurement": "GI50", "setting": "A549", "value": 580, "unit": "nM"},
      {"measurement": "GI50", "setting": "MDA-MB-231", "value": 1300, "unit": "nM"},
      {"measurement": "GI50", "setting": "HT-29", "value": 630, "unit": "nM"}
    ]},
    {"smiles": "COc1cc([C@@H]2c3cc4c(cc3C=C(C=O)[C@H]2C(=O)OCCCCCCn2cnc3ncnc(Cl)c32)OCO4)cc(OC)c1OC", "values": [
      {"measurement": "GI50", "setting": "A549", "value": 1200, "unit": "nM"},
      {"measurement": "Activity", "setting": "HeLa [1]", "value": "Active"},
      {"measurement": "GI50", "setting": "MDA-MB-231", "value": 3700, "unit": "nM"},
      {"measurement": "GI50", "setting": "HT-29", "value": 1700, "unit": "nM"},
      {"measurement": "Activity", "setting": "HeLa [2]", "value": "Active"}
    ]},
    {"smiles": "COc1cc([C@@H]2c3cc4c(cc3C=C(C=O)[C@H]2C(=O)OCCCn2cnc3cncnc32)OCO4)cc(OC)c1OC", "values": [
      {"measurement": "GI50", "setting": "A549", "value": 790, "unit": "nM"},
      {"measurement": "Activity", "setting": "HeLa [1]", "value": "Active"},
      {"measurement": "GI50", "setting": "MDA-MB-231", "value": 7700, "unit": "nM"},
      {"measurement": "GI50", "setting": "HT-29", "value": 710, "unit": "nM"},
      {"measurement": "Activity", "setting": "HeLa [2]", "value": "Active"}
    ]},
    {"smiles": "COc1cc([C@@H]2c3cc4c(cc3C=C(C=O)[C@H]2C(=O)OCCCn2cnc3c(Cl)ncnc32)OCO4)cc(OC)c1OC", "values": [
      {"measurement": "GI50", "setting": "A549", "value": 750, "unit": "nM"},
      {"measurement": "Activity", "setting": "HeLa [1]", "value": "Active"},
      {"measurement": "GI50", "setting": "MDA-MB-231", "value": 2400, "unit": "nM"},
      {"measurement": "GI50", "setting": "HT-29", "value": 910, "unit": "nM"},
      {"measurement": "Activity", "setting": "HeLa [2]", "value": "Active"}
    ]},
    {"smiles": "COc1cc([C@@H]2c3cc4c(cc3C=C(C=O)[C@H]2C(=O)OCc2ccc(Cn3cnc5c(Cl)ncnc53)cc2)OCO4)cc(OC)c1OC", "values": [
      {"measurement": "GI50", "setting": "A549", "value": 29, "unit": "nM"},
      {"measurement": "Activity", "setting": "HeLa [1]", "value": "Active"},
      {"measurement": "GI50", "setting": "MDA-MB-231", "value": 810, "unit": "nM"},
      {"measurement": "GI50", "setting": "HT-29", "value": 51, "unit": "nM"},
      {"measurement": "Activity", "setting": "HeLa [2]", "value": "Active"}
    ]},
    {"smiles": "COc1cc(-c2c(C(=O)OCCCn3cnc4c(Cl)ncnc43)c(C=O)cc3cc4c(cc23)OCO4)cc(OC)c1OC", "values": [
      {"measurement": "GI50", "setting": "A549", "value": 2000, "unit": "nM"},
      {"measurement": "Activity", "setting": "HeLa [1]", "value": "Active"},
      {"measurement": "GI50", "setting": "MDA-MB-231", "value": 5000, "unit": "nM"},
      {"measurement": "GI50", "setting": "HT-29", "value": 2100, "unit": "nM"},
      {"measurement": "Activity", "setting": "HeLa [2]", "value": "Active"}
    ]},
    {"smiles": "COC(=O)[C@@H]1C(C=O)=Cc2cc3c(cc2[C@H]1c1cc(OC)c(OC)c(OC)c1)OCO3", "note": "[PODOPHYLLIC ALDEHYDE]", "values": [
      {"measurement": "GI50", "setting": "A549", "value": 60, "unit": "nM"},
      {"measurement": "GI50", "setting": "MDA-MB-231", "value": 200, "unit": "nM"},
      {"measurement": "GI50", "setting": "HT-29", "value": 39, "unit": "nM"}
    ]},
    {"smiles": "CCC/N=C/C1=Cc2cc3c(cc2[C@@H](c2cc(OC)c(OC)c(OC)c2)[C@@H]1C(=O)OCc1ccc(Cn2cnc4c(Cl)ncnc42)cc1)OCO3", "values": [
      {"measurement": "GI50", "setting": "A549", "value": 59, "unit": "nM"},
      {"measurement": "GI50", "setting": "MDA-MB-231", "value": 740, "unit": "nM"},
      {"measurement": "GI50", "setting": "HT-29", "value": 90, "unit": "nM"}
    ]},
    {"smiles": "COc1cc([C@@H]2c3cc4c(cc3C=C(C=O)[C@H]2C(=O)OCc2ccc(CBr)cc2)OCO4)cc(OC)c1OC", "values": [
      {"measurement": "GI50", "setting": "A549", "value": 85, "unit": "nM"},
      {"measurement": "GI50", "setting": "MDA-MB-231", "value": 700, "unit": "nM"},
      {"measurement": "GI50", "setting": "HT-29", "value": 77, "unit": "nM"}
    ]},
    {"smiles": "COc1cc([C@@H]2c3cc4c(cc3C=C(C=O)[C@H]2C(=O)OCCCCCCBr)OCO4)cc(OC)c1OC", "values": [
      {"measurement": "GI50", "setting": "A549", "value": 660, "unit": "nM"},
      {"measurement": "GI50", "setting": "MDA-MB-231", "value": 1800, "unit": "nM"},
      {"measurement": "GI50", "setting": "HT-29", "value": 740, "unit": "nM"}
    ]}
  ]
}
